In ChEMBL document CHEMBL1157590, “Design, synthesis, and preliminary pharmacological evaluation of new imidazolinones as L-DOPA prodrugs” (Bioorg Med Chem, 2010):
In brackets after ≈: the same amount, converted by molar mass. Activity calls are given as the source filed them. The rule behind the calls is not given here.

Tests used:
[1] = Octanol-water partition coefficient, log P at pH 7.4 by HPLC; type: physicochemical
Summary of the method: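 Shake-flask method. About 5 mg of compound was shaken in 1 mL n-octanol and filtered, then an equal volume of phosphate buffer pH 7.4 was added. The mixture was inverted up to 200 times over 5 min and left 30 min for the phases to separate. Both phases were analysed by HPLC. Mean of three experiments, SEM reported.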

[2] = Metabolic stability in 80% rat plasma assessed as half life at pH 7.4; type: ADME, cell-free
Summary of the method: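 Plasma was prepared from citrated blood (0.3% citric acid) of rats or humans by centrifugation at 3000 g and diluted to 80% with 0.02 M phosphate buffer pH 7.4. Drug from a 1 mg/mL acetonitrile stock was incubated at 37 °C with shaking. Timed aliquots were deproteinized with 0.01 M HCl in methanol, centrifuged and analysed by HPLC. First-order plots gave t1/2; triplicate, mean ± SEM.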

[3] = Chemical stability assessed as half life in phosphate buffer at pH 7.4; type: physicochemical
Summary of the method: (§1)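 Prodrug hydrolysis was followed at 37 ± 0.5 °C. Line 3 used 0.02 M HCl buffer pH 1.3 (nonenzymatic simulated gastric fluid); line 4 used 0.02 M phosphate buffer pH 7.4. Each buffer contained 20% acetonitrile, and the reaction was started with 10^-4 M acetonitrile stock. Aliquots were analysed by HPLC. Kobs came from the slope of log(% residual prodrug) versus time; triplicate runs, mean ± SEM.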

[4] = Aqueous solubility after 15 mins by shake flask method; type: physicochemical; details: water
[5] = Chemical stability assessed as half life in hydrochloric acid buffer at pH 1.3; type: physicochemical; summary of the method: as §1
Homo sapiens = species on record: Homo sapiens; assay: Metabolic stability in 80% human plasma assessed as half life at pH 7.4
[6] = tested on: Radical scavenging activity; assay: Antioxidant activity assessed as DPPH radical scavenging activity; type: functional
Summary of the method: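 DPPH-HPLC method. Fresh 500 μM DPPH in methanol was mixed 1:1 by volume with antioxidant solutions made at 600, 300, 100 and 50 μM in methanol (DPPH final 250 μM). Residual DPPH was separated by reversed-phase C18 HPLC using a pH 3.0 phosphate/octanesulfonate/EDTA mobile phase with 6% acetonitrile. Vitamin E, caffeic acid and L-DOPA were run as references.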

logD [1]	half-life [2]	half-life [3]	solubility thermodynamic at 0.25 h [4]	half-life [5]	half-life (Homo sapiens)	logP [1]	SMILES	Activity [6]
0.101	1.17 h	4.2 h	3990 µg/mL (≈ 12.9 mM)	189 h	0.714 h		COC(=O)CN1C(=O)[C@H](Cc2ccc(O)c(O)c2)NC1(C)C	Active
0.042	0.065 h	11.6 h	26000 µg/mL (≈ 66.4 mM)	71.2 h	0.392 h		COC(=O)CN1C(=O)[C@H](Cc2ccc(OC(C)=O)c(OC(C)=O)c2)NC1(C)C	inactive
0.94	1.89 h	4.75 h	260 µg/mL (≈ 0.773 mM)	64.3 h	0.793 h		CCC1(CC)N[C@@H](Cc2ccc(O)c(O)c2)C(=O)N1CC(=O)OC	Active
			3600 µg/mL (≈ 18.3 mM)			-2.38	N[C@@H](Cc1ccc(O)c(O)c1)C(=O)O [LEVODOPA]	
